We go through eight compounds from ChEMBL document CHEMBL2021913, “Synthesis and biological evaluation of some novel thiazole substituted benzotriazole derivatives” (2012).

Common to all, as to format: functional
The test system of assay [1] is Candida albicans. In words: Antimicrobial activity against Candida albicans 3471 at 128 ug/disc at 37 degC after 24 to 72 hrs by agar-well diffusion assay. The following applies: for zone of inhibition at 128 µg/disc: read-out: DIZ. Put shortly:
(§1)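 Potato dextrose agar base plates overlaid with seeded agar cooled to 40 °C and inoculated with spores from 10-day cultures, final 1 × 10⁶ spores/mL. Compounds dissolved in DMSO at 128 µg/mL and applied on 6 mm filter-paper discs placed on chilled seeded medium. Nystatin positive control, DMSO negative control. Incubation 24–72 h at 37 °C. Inhibition zone diameter read by vernier caliper.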
In general terms: In agar diffusion tests the substance spreads into inoculated agar from a disc or well.

The subject of assay [2] is Pseudomonas aeruginosa. In words: Antimicrobial activity against Pseudomonas aeruginosa 2036 at 35 degC after 18 to 24 hrs by NCCLS method based antimicrobial assay. The following applies: for MBC: read-out: MBC99.9.
In assay [3] the test system is Aspergillus niger. In words: Antimicrobial activity against Aspergillus niger 545 at 128 ug/disc at 37 degC after 24 to 72 hrs by agar-well diffusion assay. The following applies: in the assay text read “disc diffusion assay” for “agar-well diffusion assay”. In short, it runs like this: as §1
Assay [4] has as its system Candida albicans. Description: Antimicrobial activity against Candida albicans 3471 at 35 degC after 48 hrs by CLSI method based antimicrobial assay. The following applies: for MFC: read-out: MFC99.9. Put shortly:
(§2)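 Broth microdilution following CLSI guidelines over 256 to 1 µg/mL. MIC90 is the lowest concentration completely inhibiting growth. For MFC, 0.1 mL from each tube spread on agar and CFU counted after 48 h at 35 °C; MFC is lowest concentration killing 99.9% of inoculum. MFC/MIC ratio calculated: […], ≤4 as fungicidal.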

For assay [5], the system named is Staphylococcus aureus. Description: Antimicrobial activity against Staphylococcus aureus 2079 at 35 degC after 18 to 24 hrs by NCCLS method based antimicrobial assay. The following applies: for MBC: read-out: MBC99.9.
In assay [6] the test system is Escherichia coli. Description: Antimicrobial activity against Escherichia coli 2109 at 35 degC after 18 to 24 hrs by NCCLS method based antimicrobial assay. The following applies: for MBC: read-out: MBC99.9.
The test system of assay [7] is Aspergillus niger. Description: Antimicrobial activity against Aspergillus niger 545 at 35 degC after 48 hrs by CLSI method based antimicrobial assay. Put shortly: as §2
The subject of assay [8] is Bacillus subtilis. Description: Antimicrobial activity against Bacillus subtilis 2250 at 128 ug/disc at 35 degC after 24 hrs by agar-well diffusion assay. The following applies: for zone of inhibition at 128 µg/disc: Bacillus subtilis, 2250, 24 h, read-out: DIZ. Put shortly:
(§3)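 Agar-well diffusion: 24 h bacterial cultures adjusted to 0.5 McFarland (1.5 × 10⁸ CFU/mL) and mixed into molten Mueller-Hinton agar before pouring. 6 mm wells punched and each filled with 50 µL of compound stock or control. Plates incubated 35 °C for 24 h. Zone of growth inhibition diameter measured with vernier caliper.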

Assay [9] deals with Staphylococcus aureus. Description: Antimicrobial activity against Staphylococcus aureus 2079 at 128 ug/disc at 35 degC after 24 hrs by agar-well diffusion assay. The following applies: for zone of inhibition at 128 µg/disc: Staphylococcus aureus, 2079, 24 h, read-out: DIZ. In short, it runs like this: as §3
Assay [10] deals with Bacillus subtilis. In words: Antimicrobial activity against Bacillus subtilis 2250 at 35 degC after 18 to 24 hrs by NCCLS method based antimicrobial assay. The following applies: for MBC: read-out: MBC99.9.
Assay [11] concerns Pseudomonas aeruginosa. In words: Antimicrobial activity against Pseudomonas aeruginosa 2036 at 128 ug/disc at 35 degC after 24 hrs by agar-well diffusion assay. The following applies: for zone of inhibition at 128 µg/disc: Pseudomonas aeruginosa, 2036, 24 h, read-out: DIZ. Put shortly: as §3
For assay [12], the system named is Escherichia coli. In words: Antimicrobial activity against Escherichia coli 2109 at 128 ug/disc at 35 degC after 24 hrs by agar-well diffusion assay. The following applies: for zone of inhibition at 128 µg/disc: Escherichia coli, 2109, 24 h, read-out: DIZ. In short, it runs like this: as §3
The test system of assay [13] is Candida albicans. Description: Ratio of MFC99.9 to MIC90 for Candida albicans 3471 at 35 degC after 48 hrs by CLSI method based antimicrobial assay. Put shortly: as §2

≈ marks a conversion by molar mass, not a printed value. Calls of active or inactive are those of the source. The rule behind the calls is not given here.

As usually defined, the MIC is the least concentration at which growth counts as inhibited. Consider `O=[N+]([O-])c1ccc(-c2csc(N/N=C(/Cn3nnc4ccccc43)c3cc(C(F)(F)F)cc(C(F)(F)F)c3)n2)cc1`, for which the “diameter of the inhibition zone (DIZ)” value with Candida albicans [1], in the assay with Aspergillus niger [3], with Bacillus subtilis [8], in the assay on Staphylococcus aureus [9] and in the assay on Pseudomonas aeruginosa [11] was “inactive” each time. For the same compound, the MBC99.9 result in the assay on Pseudomonas aeruginosa [2], in the assay on Staphylococcus aureus [5] and in the assay on Bacillus subtilis [10] was “inactive” throughout. Further, the MIC entry with Pseudomonas aeruginosa [2], in the assay on Candida albicans [4], in the assay on Staphylococcus aureus [5], in the assay with Aspergillus niger [7] and in the assay on Bacillus subtilis [10] was “inactive” throughout. The MFC99.9 entry in the assay on Candida albicans [4] and with Aspergillus niger [7] was “inactive” each time. In the assay with Escherichia coli [6], the MIC is 128 µg/mL (≈ 216 µM). Also, the MBC in the assay on Escherichia coli [6] is 256 µg/mL (≈ 433 µM). Moreover, the zone of inhibition at 128 µg/disc in the assay with Escherichia coli [12] was 13.1 mm.
For the compound `O=[N+]([O-])c1ccc(-c2csc(N/N=C(/Cn3nnc4ccccc43)c3ccc(Br)cc3)n2)cc1`, the “diameter of the inhibition zone (DIZ)” value with Candida albicans [1], in the assay on Aspergillus niger [3], in the assay on Bacillus subtilis [8], in the assay on Staphylococcus aureus [9] and in the assay on Escherichia coli [12] was “inactive” each time. In the assay with Pseudomonas aeruginosa [2], this compound showed an MIC of 128 µg/mL (≈ 240 µM). Further, the MBC in the assay with Pseudomonas aeruginosa [2] came out at 256 µg/mL (≈ 479 µM). Besides, the MFC99.9 entry in the assay on Candida albicans [4] and with Aspergillus niger [7] was “inactive” each time. For the same compound, the MIC result in the assay with Candida albicans [4], in the assay with Staphylococcus aureus [5], with Escherichia coli [6], in the assay on Aspergillus niger [7] and in the assay on Bacillus subtilis [10] was “inactive” throughout. Besides, the MBC99.9 entry with Staphylococcus aureus [5], with Escherichia coli [6] and in the assay with Bacillus subtilis [10] was “inactive” each time. The zone of inhibition at 128 µg/disc in the assay with Pseudomonas aeruginosa [11] came out at 13.2 mm.
`O=[N+]([O-])c1ccc(/C(Cn2nnc3ccccc32)=N\Nc2nc(-c3ccc(Br)cc3)cs2)cc1`: the zone of inhibition at 128 µg/disc is 17.3 mm in the assay with Candida albicans [1], 15.3 mm with Bacillus subtilis [8] and 22.6 mm in the assay on Staphylococcus aureus [9]. For the same compound, the MBC99.9 result in the assay on Pseudomonas aeruginosa [2] and in the assay with Escherichia coli [6] was “inactive” each time. Also, the MIC entry in the assay with Pseudomonas aeruginosa [2], in the assay with Escherichia coli [6] and in the assay with Aspergillus niger [7] was “inactive” in each case. In the assay on Candida albicans [13], the Ratio is recorded as 2. The “diameter of the inhibition zone (DIZ)” value with Aspergillus niger [3] and in the assay on Pseudomonas aeruginosa [11] was “inactive” in each case. In addition, the MIC is 32 µg/mL (≈ 59.9 µM) in the assay on Candida albicans [4] (Candida albicans, 3471, 48 h); 64 µg/mL (≈ 120 µM) with Staphylococcus aureus [5]; 128 µg/mL (≈ 240 µM) against Bacillus subtilis [10]. Also, in the assay with Candida albicans [4] (Candida albicans, 3471, 48 h), the MFC is 64 µg/mL (≈ 120 µM). Also, the MBC is 128 µg/mL (≈ 240 µM) with Staphylococcus aureus [5] and 256 µg/mL (≈ 479 µM) with Bacillus subtilis [10]. Moreover, the MFC99.9 entry in the assay on Aspergillus niger [7] is “inactive”.
For the compound `O=[N+]([O-])c1ccc(/C(Cn2nnc3ccccc32)=N\Nc2nc(-c3ccc(Cl)cc3)cs2)cc1`, the “diameter of the inhibition zone (DIZ)” value in the assay with Candida albicans [1], in the assay on Aspergillus niger [3], in the assay on Bacillus subtilis [8] and in the assay with Staphylococcus aureus [9] was “inactive” each time. For the same compound, the MIC in the assay on Pseudomonas aeruginosa [2] and against Escherichia coli [6] was 64 µg/mL (≈ 131 µM) each time. Moreover, the MBC in the assay with Pseudomonas aeruginosa [2] and in the assay on Escherichia coli [6] was 128 µg/mL (≈ 261 µM) in each case. Moreover, the MFC99.9 entry in the assay on Candida albicans [4] and in the assay on Aspergillus niger [7] was “inactive” in each case. For the same compound, the MIC result with Candida albicans [4], in the assay with Staphylococcus aureus [5], in the assay on Aspergillus niger [7] and in the assay with Bacillus subtilis [10] was “inactive” each time. For the same compound, the MBC99.9 result with Staphylococcus aureus [5] and with Bacillus subtilis [10] was “inactive” throughout. The figures for the zone of inhibition at 128 µg/disc in the assay with Pseudomonas aeruginosa [11] and in the assay with Escherichia coli [12] were 16.7 mm and 18.7 mm, respectively.
As to `Fc1ccc(/C(Cn2nnc3ccccc32)=N\Nc2nc(-c3ccc(Br)cc3)cs2)cc1`, the figures for the zone of inhibition at 128 µg/disc in the assay with Candida albicans [1], in the assay with Bacillus subtilis [8] and in the assay on Staphylococcus aureus [9] were 14.7 mm, 22.8 mm and 20.9 mm, respectively. The MBC99.9 result in the assay with Pseudomonas aeruginosa [2] and in the assay with Escherichia coli [6] was “inactive” throughout. Besides, the MIC result in the assay with Pseudomonas aeruginosa [2], with Escherichia coli [6] and in the assay on Aspergillus niger [7] was “inactive” throughout. Further, the Ratio with Candida albicans [13] was 2. The “diameter of the inhibition zone (DIZ)” value with Aspergillus niger [3], in the assay with Pseudomonas aeruginosa [11] and in the assay on Escherichia coli [12] was “inactive” each time. Besides, the MIC was 128 µg/mL (≈ 252 µM) in the assay on Candida albicans [4] (Candida albicans, 3471, 48 h); 64 µg/mL (≈ 126 µM) with Staphylococcus aureus [5]; 64 µg/mL (≈ 126 µM) with Bacillus subtilis [10]. Further, in the assay with Candida albicans [4] (Candida albicans, 3471, 48 h), the MFC worked out at 256 µg/mL (≈ 505 µM). For the same compound, the MBC in the assay on Staphylococcus aureus [5] and with Bacillus subtilis [10] was 128 µg/mL (≈ 252 µM) in each case. Moreover, the MFC99.9 entry in the assay with Aspergillus niger [7] is “inactive”.
Take `FC(F)(F)c1cc(/C(Cn2nnc3ccccc32)=N\Nc2nc(-c3ccc(Br)cc3)cs2)cc(C(F)(F)F)c1`: the “diameter of the inhibition zone (DIZ)” value with Candida albicans [1], in the assay on Aspergillus niger [3], in the assay on Bacillus subtilis [8] and with Staphylococcus aureus [9] was “inactive” each time. The same compound registered an MIC in the assay with Pseudomonas aeruginosa [2] of 64 µg/mL (≈ 102 µM). For the same compound, the MBC in the assay with Pseudomonas aeruginosa [2] stood at 128 µg/mL (≈ 205 µM). In addition, the MFC99.9 result with Candida albicans [4] and in the assay on Aspergillus niger [7] was “inactive” in each case. Further, the MIC entry with Candida albicans [4], in the assay with Staphylococcus aureus [5], with Escherichia coli [6], in the assay with Aspergillus niger [7] and with Bacillus subtilis [10] was “inactive” each time. In addition, the MBC99.9 entry in the assay on Staphylococcus aureus [5], with Escherichia coli [6] and in the assay with Bacillus subtilis [10] was “inactive” each time. The zone of inhibition at 128 µg/disc in the assay on Pseudomonas aeruginosa [11] was 15.6 mm.
With `FC(F)(F)c1cc(-c2csc(N/N=C(/Cn3nnc4ccccc43)c3ccc(Br)cc3)n2)cc(C(F)(F)F)c1`, the “diameter of the inhibition zone (DIZ)” value in the assay with Candida albicans [1], with Aspergillus niger [3], in the assay with Pseudomonas aeruginosa [11] and with Escherichia coli [12] was “inactive” throughout. The MBC99.9 entry in the assay with Pseudomonas aeruginosa [2] and in the assay with Escherichia coli [6] was “inactive” each time. The MIC entry in the assay with Pseudomonas aeruginosa [2], in the assay with Candida albicans [4], in the assay on Escherichia coli [6] and with Aspergillus niger [7] was “inactive” in each case. Also, the MFC99.9 result in the assay with Candida albicans [4] and in the assay with Aspergillus niger [7] was “inactive” each time. Moreover, the MIC in the assay on Staphylococcus aureus [5] and in the assay with Bacillus subtilis [10] was 64 µg/mL (≈ 102 µM) throughout. The figures for the MBC with Staphylococcus aureus [5] and in the assay on Bacillus subtilis [10] were 64 µg/mL (≈ 102 µM) and 128 µg/mL (≈ 205 µM), respectively. For the same compound, the zone of inhibition at 128 µg/disc in the assay with Bacillus subtilis [8] was found to be 20.3 mm; in the assay on Staphylococcus aureus [9], 22.1 mm.
Regarding `O=C(N[C@H](CO)[C@H](O)c1ccc([N+](=O)[O-])cc1)C(Cl)Cl` [CHLORAMPHENICOL], the MBC with Pseudomonas aeruginosa [2], in the assay on Staphylococcus aureus [5], in the assay with Escherichia coli [6] and in the assay with Bacillus subtilis [10] was 32 µg/mL (≈ 99 µM) in each case. For the same compound, the zone of inhibition at 128 µg/disc was 29.2 mm in the assay with Bacillus subtilis [8], 31.4 mm with Staphylococcus aureus [9], 23.9 mm in the assay with Pseudomonas aeruginosa [11] and 27.6 mm in the assay with Escherichia coli [12].
